The values that follow come from ChEMBL document CHEMBL4346761, “Microwave-Assisted Organic Synthesis, structure-activity relationship, kinetics and molecular docking studies of non-cytotoxic benzamide derivatives as selective butyrylcholinesterase inhibitors” (Bioorg Med Chem, 2019).

Each structure is given as a SMILES string. Activity calls are given as the source filed them. The rule behind the calls is not given here.

The target of data set [1] is T1, Cholinesterase (Equus caballus, UniProt P81908). The experiment in a line: (§1) Inhibition of equine serum BChE using […] chloride as substrate preincubated for 15 mins followed by substrate addition and measured after 15 mins under dark condition by Ellman's method. The method, boiled down:
(§2)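 Modified Ellman assay. Equine serum BChE (51.732 mU) was preincubated 15 min at 25 °C with test compound (dissolved in methanol) in 100 mM sodium phosphate buffer, pH 8.0. Butyrylthiocholine chloride (0.5 mM) was added for 15 min in the dark, then DTNB (0.5 mM) was added. Absorbance was read at 412 nm and mean IC50 values were derived.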
For orientation: In Ellman's method for cholinesterases, released thiocholine reacts with DTNB.

In data set [2] the target is Acetylcholinesterase (Electrophorus electricus) (UniProt O42275). Put plainly: Inhibition of electric eel AChE using acetylthiocholine iodide as substrate preincubated for 15 mins followed by substrate addition and measured after 15 mins under dark condition by Ellman's method. The method, boiled down: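 Modified Ellman assay. Electric eel AChE (0.002 mU) was preincubated 15 min at 25 °C with test compound (dissolved in methanol) in 100 mM sodium phosphate buffer, pH 8.0. Acetylthiocholine iodide (0.5 mM) and DTNB were added. After 15 min in the dark, absorbance was read at 412 nm.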
Sequence of Acetylcholinesterase (Electrophorus electricus) (O42275 24-633 limits assumed): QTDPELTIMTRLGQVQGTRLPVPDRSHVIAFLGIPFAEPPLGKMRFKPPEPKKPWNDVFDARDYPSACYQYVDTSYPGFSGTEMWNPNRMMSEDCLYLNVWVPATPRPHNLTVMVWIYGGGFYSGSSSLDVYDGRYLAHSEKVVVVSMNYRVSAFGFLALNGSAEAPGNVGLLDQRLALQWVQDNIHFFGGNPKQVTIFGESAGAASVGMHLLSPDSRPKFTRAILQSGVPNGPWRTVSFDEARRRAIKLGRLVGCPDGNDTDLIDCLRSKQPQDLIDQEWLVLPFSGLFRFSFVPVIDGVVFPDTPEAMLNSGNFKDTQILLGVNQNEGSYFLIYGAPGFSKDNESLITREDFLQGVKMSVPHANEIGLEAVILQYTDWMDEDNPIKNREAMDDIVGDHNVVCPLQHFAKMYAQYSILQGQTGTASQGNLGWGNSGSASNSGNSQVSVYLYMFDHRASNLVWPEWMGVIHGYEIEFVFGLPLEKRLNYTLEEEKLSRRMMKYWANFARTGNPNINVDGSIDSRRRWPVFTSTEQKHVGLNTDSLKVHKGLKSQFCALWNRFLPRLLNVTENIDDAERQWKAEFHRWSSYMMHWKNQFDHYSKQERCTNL

Data set [3] concerns NIH3T3. The experiment in a line: Cytotoxicity against mouse 3T3 cells at 1 to 30 uM measured after 48 hrs by MTT assay relative to control. The conditions noted are these: nih3t3, 48 h. In kind it is cell-based. The method, boiled down:
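MTT colorimetric read-out. Cells seeded at 3x10^5 in 100 µL medium and left 24 h to attach. Medium then replaced with fresh medium plus test compound (1 to 30 µM). Incubated 48 h at 37 °C, 5% CO2, 90% humidity. MTT added, 4 h incubation. Formazan dissolved in DMSO, absorbance read at 540 nm. IC50 values calculated.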
(In general: Formazan colour is commonly taken as a measure of viable cells.)

In data set [4] the target is Cholinesterase (Equus caballus) (UniProt P81908). Put plainly: Inhibition of equine serum BChE using […] chloride as substrate preincubated for 15 mins followed by substrate addition and measured after 15 mins under dark condition by Ellman's method relative to control. More on the design: concentration or dose not given beside the values. The method, boiled down: as §2
Sequence of Cholinesterase (Equus caballus) (P81908 whole entry): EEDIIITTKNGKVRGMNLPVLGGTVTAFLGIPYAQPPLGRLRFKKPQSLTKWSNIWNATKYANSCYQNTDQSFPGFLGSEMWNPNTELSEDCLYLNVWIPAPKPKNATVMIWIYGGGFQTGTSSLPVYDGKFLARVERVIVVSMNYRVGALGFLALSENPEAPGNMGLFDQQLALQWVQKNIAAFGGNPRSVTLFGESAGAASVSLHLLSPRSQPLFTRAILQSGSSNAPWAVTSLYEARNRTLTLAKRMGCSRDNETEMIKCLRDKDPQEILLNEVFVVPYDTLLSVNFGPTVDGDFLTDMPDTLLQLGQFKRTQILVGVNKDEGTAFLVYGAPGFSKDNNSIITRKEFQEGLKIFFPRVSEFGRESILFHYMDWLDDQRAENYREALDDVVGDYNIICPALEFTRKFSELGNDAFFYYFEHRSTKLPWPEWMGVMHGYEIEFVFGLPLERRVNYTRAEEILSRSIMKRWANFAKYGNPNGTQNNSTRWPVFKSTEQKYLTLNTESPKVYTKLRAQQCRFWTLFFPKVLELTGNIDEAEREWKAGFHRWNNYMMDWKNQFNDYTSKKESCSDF

The target in data set [5] is T1, Cholinesterase. The experiment in a line: Mixed inhibition of equine serum BChE using varying levels of […] chloride as substrate by Lineweaver-Burk plot analysis. The method, boiled down: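 Kinetics for BChE in the Ellman format with varied substrate. Inhibition mode was assigned from Lineweaver-Burk plots, secondary replots (slope vs inhibitor concentration) and Dixon plots. Apparent Km and Vmax were determined.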

In data set [6] the test system is NIH3T3. The experiment in a line: Cytotoxicity against mouse 3T3 cells measured after 48 hrs by MTT assay relative to control. In kind it is cell-based. Particulars: nih3t3, 48 h. The method, boiled down: (§3)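 Cells seeded at 3x10^5 per well in medium and allowed to attach. After 24 h the medium was replaced with fresh medium plus test compound (1 to 30 µM). Plates were held 48 h at 37 °C, 5% CO2, 90% humidity. MTT was added for 4 h, formazan dissolved in DMSO, and absorbance read at 540 nm. IC50 values were calculated.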

For data set [7], the system named is NIH3T3. Put plainly: Cytotoxicity against mouse 3T3 cells measured after 48 hrs by MTT assay. Type of data set: cell-based. The conditions noted are these: NIH3T3, 48 h. The method, boiled down:
as §3

Data set [8] concerns the target T1, Cholinesterase. The experiment in a line: Uncompetitive inhibition of equine serum BChE using varying levels of […] chloride as substrate by Lineweaver-Burk plot analysis.
Data set [9] addresses Cholinesterase (Equus caballus) (UniProt P81908). The data set is described as §1. The method, boiled down:
as §2

Data set [10] has the same target. The experiment in a line: Potency index, ratio of donepezil IC50 to test compound IC50 for equine serum BChE.

T1 sequence (P81908 whole entry): as above

On Cholinesterase [1], `Cc1ccc(C(=O)Nc2c(Cl)cccc2Cl)cc1[N+](=O)[O-]` registered an IC50 of 165 µM. The inhibition entry in data set [2] was “inactive”. In the data set on NIH3T3 [3], this molecule yielded an Activity of 40%. In data set [4], the inhibition was determined as 69.1%.

In turn, `COc1cccc(C(=O)Nc2c(Cl)cccc2Cl)c1` registered a Ki at Cholinesterase [5] of 13 µM. This molecule came in with an IC50 at Cholinesterase [1] of 5.5 µM. For the same molecule, the inhibition result in data set [2] is “inactive”. Further, in the data set on NIH3T3 [3], the Activity is given as 14.8%. Moreover, the inhibition in data set [4] stood at 95.2%.

Regarding `C[C@@H]1C[C@@H]([C@H](O)CC2CC(=O)NC(=O)C2)C(=O)[C@@H](C)C1` [CYCLOHEXIMIDE], the Activity in the data set on NIH3T3 [6] amounted to 95%. Besides, in the data set with NIH3T3 [7], the IC50 was 0.8 µM.

On Cholinesterase [1], `CCOc1ccccc1C(=O)Nc1c(Cl)cccc1Cl` showed an IC50 of 6 µM. For the same molecule, the inhibition entry in data set [2] was “inactive”. This molecule also came in with an Activity in the data set with NIH3T3 [3] of 15%. Moreover, the inhibition in data set [4] was found to be 112%.

On Cholinesterase [5], `COc1ccc(C(=O)Nc2c(Cl)cccc2Cl)cc1` registered a Ki of 18 µM. The same molecule came in with an IC50 at Cholinesterase [1] of 11.3 µM. In [2], the inhibition entry was “inactive”. Also, the Activity in the data set with NIH3T3 [3] is 32%. The inhibition in data set [4] was determined as 90.7%.

On to `O=C(Nc1c(Cl)cccc1Cl)c1c(F)cccc1F`, for which, at Cholinesterase [8], the Ki is 5.6 µM. The molecule also yielded an IC50 at Cholinesterase [1] of 12.6 µM. The inhibition result in [2] was “inactive”. The same molecule returned an Activity in the data set with NIH3T3 [3] of 34%. The inhibition in data set [4] is 70.6%.

With `O=C(Nc1c(Cl)cccc1Cl)c1cccc([N+](=O)[O-])c1`, the inhibition result in data set [9] and in data set [2] was “inactive” throughout. In the data set with NIH3T3 [3], this molecule had an Activity of 41%.

On Cholinesterase [5], `O=C(Nc1c(Cl)cccc1Cl)c1ccccc1` registered an inhibitory constant (Ki) of 4.4 µM. At Cholinesterase [1], this molecule gave an IC50 of 1.3 µM. Further, the inhibition entry in data set [2] is “inactive”. The Activity with NIH3T3 [3] amounted to 33%. In addition, the inhibition in [4] stood at 100%. In data set [10], the Ratio IC50 was 10.

As for `O=C(Nc1c(Cl)cccc1Cl)c1ccccc1Br`, the affinity on Cholinesterase [8], expressed as Ki, was 2.4 µM. Also, at Cholinesterase [1], the IC50 was 1.1 µM. In addition, the inhibition result in data set [2] is “inactive”. This molecule yielded an Activity with NIH3T3 [3] of 41%. Moreover, in [4], the inhibition is 88%.

On to `O=C(Nc1c(Cl)cccc1Cl)c1ccc(F)cc1`, for which the Ki at Cholinesterase [5] came to 9.9 µM. The molecule also gave an IC50 on Cholinesterase [1] of 16.1 µM. In addition, the inhibition entry in [2] is “inactive”. Besides, in the data set on NIH3T3 [3], the Activity amounted to 29%. For the same molecule, in data set [4], the inhibition was 86.5%.

As for `O=C(Nc1c(Cl)cccc1Cl)c1ccc(Br)cc1`, the Ki on Cholinesterase [5] stood at 2.6 µM. This molecule displayed an IC50 against Cholinesterase [1] of 0.8 µM. For the same molecule, the inhibition entry in data set [2] is “inactive”. For the same molecule, the Activity with NIH3T3 [3] was 49%. For the same molecule, the inhibition in [4] amounted to 84%.

Molecule `COc1cc(C(=O)Nc2c(Cl)cccc2Cl)cc(OC)c1OC` yielded a Ki on Cholinesterase [8] of 23.5 µM. The molecule further had a 50% inhibitory concentration (IC50) at Cholinesterase [1] of 20.8 µM. In data set [2], the inhibition entry was “inactive”. This molecule gave an Activity with NIH3T3 [3] of 48%. In data set [4], the inhibition was 69.2%.

Take `O=C(Nc1c(Cl)cccc1Cl)c1ccc(F)cc1F`: the Ki at Cholinesterase [8] was 27.6 µM. This molecule also had an IC50 against Cholinesterase [1] of 18.7 µM. Besides, in data set [2], the inhibition result is “inactive”. In the data set with NIH3T3 [3], the Activity was 34%. Further, the inhibition in data set [4] stood at 80.7%.

One may read the IC50 as the concentration at which inhibition is half-maximal. A word on the inhibition: it is the drop in the measured response relative to a control, in per cent. One may read the Ki as the dissociation constant of the complex between target and ligand, obtained from inhibition or displacement.
